The values below come from ChEMBL document CHEMBL1127564, “Studies on neurokinin antagonists. 4. Synthesis and structure-activity relationships of novel dipeptide substance P antagonists: N2-[(4R)-4-hydroxy-1-[(1-methyl-1H-indol-3-yl)carbonyl]-L-prolyl]-N- methyl-N-(phenylmethyl)-3-(2-naphthyl)-L-alaninamide and its related compounds” (J Med Chem, 1994).

The inhibition in vivo is the relative decrease from the control value, in per cent. For orientation: pIC50 means the negative decadic logarithm of the IC50, by convention in mol/L.

pIC50: −log10 of the molar value.

Assay [1] deals with Cavia porcellus. As to the kind of experiment: In vivo inhibitory activity against airway edema induced by Substance P at a dose 100 mg/kg administered orally. The following applies: route oral. In kind it is functional. The procedure, abridged: (§1)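 Male Hartley guinea pigs dosed orally with drug in DMSO solution, or with vehicle, 30 min before intravenous SP (1.3 μg/kg) given with Evans Blue (20 mg/kg) and heparin (200 IU/kg). Trachea and main bronchi removed 10 min after challenge; dye extracted and read at 620 nm. Percent inhibition of edema reported, two animals per experiment.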

The target of the next assay is Substance-P receptor (Cavia porcellus, UniProt P30547). As to the kind of experiment: In vitro binding affinity against substance P receptor using [3H]SP as radioligand in guinea pig lung membrane. In kind it is cell membranes. The essentials: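 Guinea pig lung membranes incubated with 1 nM [3H]SP, with or without test compound, 0.5 h at 4 °C in 50 mM Tris-HCl pH 7.5, 5 mM MnCl2, 0.02% BSA, chymostatin, leupeptin, bacitracin. Filtered on glass-fibre filters, radioactivity counted by scintillation. Specific binding defined as that displaced by 5 μM unlabeled SP. IC50 estimated from the displacement curve. Duplicate assays, usually a single experiment.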

In assay [2] the test system is Cavia porcellus. As to the kind of experiment: In vivo inhibitory activity against airway edema induced by Substance P at a dose 10 mg/kg administered orally. In kind it is functional. The note with it: route oral. The procedure, abridged:
as §1

Substance-P receptor, sequence (P30547 whole entry): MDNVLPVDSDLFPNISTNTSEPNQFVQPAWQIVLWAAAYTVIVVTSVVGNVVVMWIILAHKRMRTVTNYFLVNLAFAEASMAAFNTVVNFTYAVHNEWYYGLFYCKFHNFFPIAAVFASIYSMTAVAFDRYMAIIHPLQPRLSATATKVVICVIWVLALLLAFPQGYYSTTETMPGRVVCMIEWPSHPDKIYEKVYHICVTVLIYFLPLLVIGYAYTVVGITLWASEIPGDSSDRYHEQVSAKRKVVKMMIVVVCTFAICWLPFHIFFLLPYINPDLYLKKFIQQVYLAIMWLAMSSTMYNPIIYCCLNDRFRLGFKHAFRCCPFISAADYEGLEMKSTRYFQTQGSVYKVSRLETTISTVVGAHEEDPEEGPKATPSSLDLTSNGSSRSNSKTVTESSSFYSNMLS

With `Cc1ccc2cc(C[C@@H](NC(=O)C3C[C@@H](O)CN3C(=O)c3cn(C)c4ccccc34)C(=O)N(C)Cc3ccccc3)ccc2c1` (stereo not given in full), the inhibition in vivo at 100 mg/kg in the assay with Cavia porcellus [1] came to 28%. The pIC50 on Substance-P receptor is 7.64.

With `CN(Cc1ccccc1)C(=O)[C@@H](Cc1ccccc1)NC(=O)C1C[C@@H](O)CN1C(=O)/C=C/c1ccccc1` (stereo not given in full), in the assay with Cavia porcellus [2], the inhibition in vivo at 10 mg/kg was 47%. For the same compound, the pIC50 on Substance-P receptor (read-out: IC50) is 8.05.

Take `CN(Cc1ccccc1)C(=O)[C@@H](Cc1ccccc1)NC(=O)C1C[C@@H](O)CN1C(=O)c1[nH]nc2ccccc12` (stereo not given in full): at 10 mg/kg the inhibition in vivo with Cavia porcellus [2] was 0%. Besides, on Substance-P receptor (read-out: IC50), the pIC50 was 8.30.

As for `CN(Cc1ccccc1)C(=O)[C@@H](Cc1ccc2c(c1)OCCO2)NC(=O)C1C[C@@H](O)CN1C(=O)c1cn(C)c2ccccc12` (stereo not given in full), the inhibition in vivo at 100 mg/kg in the assay with Cavia porcellus [1] is 1%. Further, on Substance-P receptor (read-out: IC50), the pIC50 is 8.96.

Turning to `CN(Cc1ccccc1)C(=O)[C@@H](Cc1ccccc1)NC(=O)C(CO)NC(=O)c1c[nH]c2ccccc12` (stereo not given in full), the pIC50 on Substance-P receptor (read-out: IC50) is 7.96.

The compound `CN(Cc1ccccc1)C(=O)[C@@H](Cc1cn(C=O)c2ccccc12)NC(=O)C1C[C@@H](O)CN1C(=O)c1cn(C)c2ccccc12` (stereo not given in full) returned an inhibition in vivo at 100 mg/kg with Cavia porcellus [1] of 21%. For the same compound, the pIC50 at Substance-P receptor (read-out: IC50) is 8.46.

Turning to `CN(Cc1ccccc1)C(=O)[C@@H](Cc1ccc(O)cc1)NC(=O)C1C[C@@H](O)CN1C(=O)c1cn(C)c2ccccc12` (stereo not given in full), the inhibition in vivo at 100 mg/kg with Cavia porcellus [1] came to 11%. The pIC50 on Substance-P receptor is 8.74.

As for `CN(Cc1ccccc1)C(=O)[C@@H](Cc1ccccc1)NC(=O)C1C[C@@H](O)CN1C(=O)Cc1ccccc1` (stereo not given in full), the pIC50 on Substance-P receptor (read-out: IC50) was 6.86.

`CN(C)CCn1cc(C(=O)N2C[C@H](O)CC2C(=O)N[C@H](Cc2ccccc2)C(=O)N(C)Cc2ccccc2)c2ccccc21` (stereo not given in full) registered an inhibition in vivo at 10 mg/kg with Cavia porcellus [2] of 2%. Further, the pIC50 on Substance-P receptor (read-out: IC50) was 8.46.

Consider `CN(Cc1ccccc1)C(=O)[C@@H](Cc1cccc(C(F)(F)F)c1)NC(=O)C1C[C@@H](O)CN1C(=O)c1cn(C)c2ccccc12` (stereo not given in full), for which, in the assay on Cavia porcellus [1], the inhibition in vivo at 100 mg/kg is 66%. Moreover, on Substance-P receptor, the pIC50 was 8.46.

With `CN(Cc1ccccc1)C(=O)C(Cc1ccccc1)NC(=O)C1C[C@H](O)CN1C(=O)c1c[nH]c2ccccc12` (single isomer, unassigned), on Substance-P receptor (read-out: IC50), the pIC50 is 8.34.

Consider `CN(Cc1ccccc1)C(=O)[C@@H](Cc1ccc([N+](=O)[O-])cc1)NC(=O)C1C[C@@H](O)CN1C(=O)c1cn(C)c2ccccc12` (stereo not given in full), for which testing at 100 mg/kg in the assay with Cavia porcellus [1] gave an inhibition in vivo of 39%. In the assay with Cavia porcellus [2], this compound returned an inhibition in vivo at 10 mg/kg of 19%. For the same compound, at Substance-P receptor (read-out: IC50), the pIC50 is 8.15.

For the compound `CN(Cc1ccccc1)C(=O)[C@@H](Cc1ccccc1)NC(=O)C1C[C@@H](O)CN1C(=O)c1cn(C)c2ccccc12` (stereo not given in full), in the assay with Cavia porcellus [1], the inhibition in vivo at 100 mg/kg turned out to be 75%. This compound displayed an inhibition in vivo at 10 mg/kg in the assay on Cavia porcellus [2] of 51%.

In the assay with Cavia porcellus [2], `CN(Cc1ccccc1)C(=O)[C@@H](Cc1ccccc1)NC(=O)C1C[C@@H](O)CN1C(=O)c1cc2ccccc2s1` (stereo not given in full) registered an inhibition in vivo at 10 mg/kg of 37%. At Substance-P receptor (read-out: IC50), the pIC50 is 7.70.

On to `CN(Cc1ccccc1)C(=O)[C@@H](Cc1ccc(NS(C)(=O)=O)cc1)NC(=O)C1C[C@@H](O)CN1C(=O)c1cn(C)c2ccccc12` (stereo not given in full), for which the inhibition in vivo at 100 mg/kg in the assay with Cavia porcellus [1] worked out at 0%. Also, the pIC50 on Substance-P receptor (read-out: IC50) is 7.60.

As to `CN(Cc1ccccc1)C(=O)[C@@H](Cc1ccccc1)NC(=O)C1C[C@@H](O)CN1C(=O)CCCc1ccccc1` (stereo not given in full), the pIC50 on Substance-P receptor is 7.49.

Consider `CN(Cc1ccccc1)C(=O)[C@@H](Cc1ccccc1F)NC(=O)C1C[C@@H](O)CN1C(=O)c1cn(C)c2ccccc12` (stereo not given in full), for which testing at 100 mg/kg in the assay on Cavia porcellus [1] gave an inhibition in vivo of 35%. Also, at Substance-P receptor (read-out: IC50), the pIC50 is 7.85.

In the assay on Cavia porcellus [1], `CN(Cc1ccccc1)C(=O)[C@@H](Cc1c[nH]c2ccccc12)NC(=O)C1C[C@@H](O)CN1C(=O)c1cn(C)c2ccccc12` (stereo not given in full) returned an inhibition in vivo at 100 mg/kg of 7%. In addition, the pIC50 on Substance-P receptor (read-out: IC50) was 8.77.

As to `CN(Cc1ccccc1)C(=O)[C@@H](Cc1ccccc1)NC(=O)[C@H]1CCCN1C(=O)c1c[nH]c2ccccc12`, at Substance-P receptor, the IC50 result is “Not Active”.

Turning to `CN(Cc1ccccc1)C(=O)[C@@H](Cc1ccc2cc(Cl)ccc2c1)NC(=O)C1C[C@@H](O)CN1C(=O)c1cn(C)c2ccccc12` (stereo not given in full), the negative-log IC50 (pIC50) on Substance-P receptor (read-out: IC50) was 7.56.

Turning to `CN(Cc1ccccc1)C(=O)[C@@H](Cc1ccccc1)NC(=O)C1C[C@@H](O)CN1C(=O)c1cn(CC(=O)O)c2ccccc12` (stereo not given in full), the pIC50 at Substance-P receptor (read-out: IC50) was 7.30.

On to `CN(Cc1ccccc1)C(=O)[C@@H](Cc1csc2ccccc12)NC(=O)C1C[C@@H](O)CN1C(=O)c1cn(C)c2ccccc12` (stereo not given in full), for which at 100 mg/kg the inhibition in vivo in the assay with Cavia porcellus [1] was 99%. For the same compound, the inhibition in vivo at 10 mg/kg in the assay with Cavia porcellus [2] came out at 34%. Further, the negative logarithm of the IC50 (pIC50) on Substance-P receptor (read-out: IC50) is 7.99.

For `CN(Cc1ccccc1)C(=O)[C@@H](Cc1ccccc1)NC(=O)C(CC(N)=O)NC(=O)c1c[nH]c2ccccc12` (stereo not given in full), the pIC50 on Substance-P receptor (read-out: IC50) is 8.05.

As for `CN(Cc1ccccc1)C(=O)C(Cc1ccccc1)NC(=O)C1C[C@@H](O)CN1C(=O)c1c[nH]c2ccccc12` (single isomer, unassigned), in the assay on Cavia porcellus [1], the inhibition in vivo at 100 mg/kg came to 8%. The pIC50 on Substance-P receptor (read-out: IC50) is 8.13.

In the assay with Cavia porcellus [1], `CN(Cc1ccccc1)C(=O)[C@@H](Cc1ccc(N)cc1)NC(=O)C1C[C@@H](O)CN1C(=O)c1cn(C)c2ccccc12` (stereo not given in full) yielded an inhibition in vivo at 100 mg/kg of 0%. The pIC50 at Substance-P receptor (read-out: IC50) was 8.27.

As to `CN(Cc1ccccc1)C(=O)[C@@H](Cc1ccc2c(c1)CCCC2)NC(=O)C1C[C@@H](O)CN1C(=O)c1cn(C)c2ccccc12` (stereo not given in full), testing at 100 mg/kg in the assay with Cavia porcellus [1] gave an inhibition in vivo of 87%. This compound had an inhibition in vivo at 10 mg/kg with Cavia porcellus [2] of 69%. In addition, on Substance-P receptor (read-out: IC50), the pIC50 was 7.94.

Consider `CN(Cc1ccccc1)C(=O)[C@@H](Cc1ccc(C(F)(F)F)cc1)NC(=O)C1C[C@@H](O)CN1C(=O)c1cn(C)c2ccccc12` (stereo not given in full), for which, in the assay with Cavia porcellus [1], the inhibition in vivo at 100 mg/kg was 94%. In the assay on Cavia porcellus [2], this compound came in with an inhibition in vivo at 10 mg/kg of 83%. On Substance-P receptor, this compound had a pIC50 of 8.31.

Compound `CN(Cc1ccccc1)C(=O)[C@@H](Cc1ccc(F)cc1)NC(=O)C1C[C@@H](O)CN1C(=O)c1cn(C)c2ccccc12` (stereo not given in full) yielded an inhibition in vivo at 100 mg/kg with Cavia porcellus [1] of 96%. Moreover, 10 mg/kg produced 30% inhibition in vivo in the assay on Cavia porcellus [2]. At Substance-P receptor, this compound had a negative-log IC50 (pIC50) of 8.37.

Consider `CN(Cc1ccccc1)C(=O)[C@@H](Cc1ccccc1)NC(=O)C1CCC(O)CN1C(=O)c1c[nH]c2ccccc12` (stereo not given in full), for which the pIC50 at Substance-P receptor (read-out: IC50) was 6.54.

Turning to `CN(Cc1ccccc1)C(=O)[C@@H](Cc1ccccc1)NC(=O)C(CCCCN)NC(=O)c1c[nH]c2ccccc12` (stereo not given in full), the pIC50 at Substance-P receptor (read-out: IC50) is 7.85.

With `CN(Cc1ccccc1)C(=O)[C@@H](Cc1ccccc1)NC(=O)C(CC(=O)O)NC(=O)c1c[nH]c2ccccc12` (stereo not given in full), the IC50 entry at Substance-P receptor is “Not Active”.

For `CN(Cc1ccccc1)C(=O)[C@@H](Cc1cccc(F)c1)NC(=O)C1C[C@@H](O)CN1C(=O)c1cn(C)c2ccccc12` (stereo not given in full), the inhibition in vivo at 100 mg/kg in the assay on Cavia porcellus [1] was 85%. Further, at Substance-P receptor, the pIC50 is 8.04.

Turning to `CN(Cc1ccccc1)C(=O)[C@@H](Cc1ccccc1)NC(=O)C1C[C@@H](O)CN1C(=O)CCc1ccccc1` (stereo not given in full), at 10 mg/kg the inhibition in vivo in the assay on Cavia porcellus [2] was 4%. Moreover, on Substance-P receptor (read-out: IC50), the pIC50 is 7.85.

The compound `COc1ccc(C[C@@H](NC(=O)C2C[C@@H](O)CN2C(=O)c2cn(C)c3ccccc23)C(=O)N(C)Cc2ccccc2)cc1` (stereo not given in full) showed an inhibition in vivo at 100 mg/kg in the assay with Cavia porcellus [1] of 91%. Also, in the assay with Cavia porcellus [2], the inhibition in vivo at 10 mg/kg came to 29%. The pIC50 on Substance-P receptor (read-out: IC50) is 8.12.

In the case of `CN(Cc1ccccc1)C(=O)[C@@H](Cc1ccccc1)NC(=O)C1CCN1C(=O)c1c[nH]c2ccccc12` (stereo not given in full), at Substance-P receptor (read-out: IC50), the pIC50 is 8.10.

`CC(C)n1cc(C(=O)N2C[C@H](O)CC2C(=O)N[C@H](Cc2ccccc2)C(=O)N(C)Cc2ccccc2)c2ccccc21` (stereo not given in full) returned an inhibition in vivo at 10 mg/kg in the assay with Cavia porcellus [2] of 48%. Further, the pIC50 on Substance-P receptor (read-out: IC50) was 7.80.

Regarding `CN(Cc1ccccc1)C(=O)[C@@H](Cc1ccccc1)NC(=O)C1CCCN1C(=O)c1c[nH]c2ccccc12` (stereo not given in full), the pIC50 at Substance-P receptor (read-out: IC50) is 8.27.

As for `CN(Cc1ccccc1)C(=O)[C@@H](Cc1ccc2ccccc2c1)NC(=O)C1C[C@@H](O)CN1C(=O)c1cn(C)c2ccccc12` (stereo not given in full), the inhibition in vivo at 100 mg/kg in the assay with Cavia porcellus [1] is 94%. In the assay with Cavia porcellus [2], this compound registered an inhibition in vivo at 10 mg/kg of 86%. For the same compound, the pIC50 on Substance-P receptor (read-out: IC50) was 8.77.
